In PubChem BioAssay:
Active and inactive are the calls of the source.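 The calls were made as follows, unless noted: active = NADPH fluorescence slope more negative than the mean of all samples by about 3 SD, 99.7% confidence; inactive = the rest.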

Key:
[1] = inhibitors of TNFa-induced NFkB p65 translocation, primary screen, imaging, HUVEC, MLSMR starter and 10KST1 sets (AID 438;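 active = inhibition above 20% together with a positive visual image hit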;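 also: compound added about 3h40 before a 20 min TNFalpha stimulation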;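 as to inhibition: signal is the nuclear over cytoplasmic p65 intensity ratio per well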); settings: HUVEC TNFa-induced p65 nuclear translocation; cell count: measured here: nuclei count (cytotoxicity indicator), at 2.08 µM; inhibition: at 2 µM, stronger effect = higher value, 0% TNFa-plus-vehicle, 100% no-TNFa wells
[2] = endothelial E-selectin expression blockers – imaging, HUVEC, immunofluorescence, MLSMR starter and 10KST1 sets, primary screen (AID 487;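 active = visually confirmed hit in the image check and inhibition above 20%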;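 as to inhibition: signal is fraction of cell area covered by stained E-selectin grains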;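 as to nuclei count: 100% = median nuclei count of all wells on the same plate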); settings: HUVEC TNFalpha-induced E-selectin immunofluorescence imaging, at 2 µM; inhibition: stronger effect = higher value; nuclei count: measured here: cell number, toxicity
[3] = Primary imaging screen for DUSP6 inhibitors that restore phospho-Erk in transfected HeLa cells, chemical complementation (AID 609;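 active = compounds giving at least 50% inhibition in the cell-based MKP-3 phosphatase rescue imaging test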;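 as to inhibition: phospho-Erk level distribution per well compared with pooled transfected vehicle control wells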); settings: HeLa MKP-3 transfected, phospho-Erk imaging KS statistic, at 10 µM, cells stimulated with TPA for 15 min
[4] = biological target: Dual specificity protein phosphatase 6 (Homo sapiens) (UniProt Q16828); assay: as above; settings: HeLa MKP-3 transfected, phospho-Erk imaging KS statistic; at 10 µM; stronger effect = higher value; cells stimulated with TPA for 15 min
Chain of Dual specificity protein phosphatase 6 (Homo sapiens) (Q16828 whole entry, looked up): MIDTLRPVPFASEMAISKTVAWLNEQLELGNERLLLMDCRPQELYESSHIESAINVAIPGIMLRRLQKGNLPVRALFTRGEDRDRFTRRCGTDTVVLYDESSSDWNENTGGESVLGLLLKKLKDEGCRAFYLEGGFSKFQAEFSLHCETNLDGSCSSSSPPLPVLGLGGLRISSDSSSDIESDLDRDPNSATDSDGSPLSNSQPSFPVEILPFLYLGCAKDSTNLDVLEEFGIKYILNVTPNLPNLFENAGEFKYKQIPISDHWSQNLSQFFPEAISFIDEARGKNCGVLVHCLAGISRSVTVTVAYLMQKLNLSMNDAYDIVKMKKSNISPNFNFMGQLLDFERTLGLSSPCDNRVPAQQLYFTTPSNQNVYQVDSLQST

[5] = biological target: Voltage-gated potassium channel subunit beta-2 (Rattus norvegicus) (UniProt P62483); assay: inhibitors of rat Kvbeta2 reductase activity – biochemical, NADPH fluorescence, primary screen (AID 622;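 active = fluorescence slope higher than the sample average by over 3 SD, cut at about -0.22 in these data, passing the limit was not always enough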;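 also: slope of raw intensity against log time taken from 70 to 1610 s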); settings: recombinant KvBeta, 4-cyanobenzaldehyde reduction, at 10 µM, stronger effect = higher value
Chain of Voltage-gated potassium channel subunit beta-2 (Rattus norvegicus) (P62483 whole entry, looked up): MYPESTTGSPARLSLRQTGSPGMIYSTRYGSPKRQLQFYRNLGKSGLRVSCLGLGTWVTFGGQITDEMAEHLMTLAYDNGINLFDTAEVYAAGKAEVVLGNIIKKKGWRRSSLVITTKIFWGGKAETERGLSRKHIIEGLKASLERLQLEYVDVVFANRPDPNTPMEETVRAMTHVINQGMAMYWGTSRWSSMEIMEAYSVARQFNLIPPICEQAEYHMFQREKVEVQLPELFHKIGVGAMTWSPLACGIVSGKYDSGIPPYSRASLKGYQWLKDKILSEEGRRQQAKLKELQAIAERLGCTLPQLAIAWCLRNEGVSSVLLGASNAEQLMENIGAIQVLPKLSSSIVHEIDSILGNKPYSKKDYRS

[6] = biological target: Voltage-gated potassium channel subunit beta-2 (Rattus norvegicus) (UniProt P62483); assay: enhancers of rat Kvbeta2 NADPH turnover – biochemical, NADPH fluorescence, primary screen (AID 623); settings: Recombinant KvBeta, NADPH fluorescence decrease slope, 10 min; at 10 µM; stronger effect = lower value;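 also: fluorescence intensity change per second fitted from 20 to 320 s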
[7] = biological target: Muscarinic acetylcholine receptor M4 (Homo sapiens) (UniProt P08173); assay: M4-linked GIRK flux change, two-sided – cell-based, HEK293 M4/GIRK, thallium flux, BTC-AM, M4 allosteric agonist project, primary screen (AID 625;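 active = fluorescence slope after compound addition differing from the mean of all tested samples at 99.7% confidence, mostly higher but some lower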;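 also: thallium influx through GIRK channels coupled to M4 in HEK293 cells with BTC-AM dye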); settings: at 10 µM, actives lie on both sides
Chain of Muscarinic acetylcholine receptor M4 (Homo sapiens) (P08173 whole entry, looked up): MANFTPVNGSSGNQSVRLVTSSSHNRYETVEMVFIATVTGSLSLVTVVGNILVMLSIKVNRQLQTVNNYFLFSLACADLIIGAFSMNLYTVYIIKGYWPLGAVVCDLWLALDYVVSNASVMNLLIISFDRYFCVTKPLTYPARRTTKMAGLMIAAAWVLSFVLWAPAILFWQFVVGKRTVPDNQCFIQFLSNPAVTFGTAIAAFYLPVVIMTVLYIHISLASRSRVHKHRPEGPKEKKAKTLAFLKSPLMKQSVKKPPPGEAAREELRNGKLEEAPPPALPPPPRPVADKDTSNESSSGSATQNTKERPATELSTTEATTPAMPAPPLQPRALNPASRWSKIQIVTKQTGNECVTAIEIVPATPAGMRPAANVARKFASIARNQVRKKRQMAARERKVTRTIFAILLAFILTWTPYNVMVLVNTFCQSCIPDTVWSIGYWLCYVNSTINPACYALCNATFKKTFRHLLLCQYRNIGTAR
Summary of the method: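 Material: M4/GIRK1/GIRK2 stable HEK293 cell line. Medium: pH 7.3 thallium assay buffer. Dosing: single compound concentration, 10 µM final. Schedule: 1 h dye loading, 2 min kinetic read. Measured by: kinetic fluorescence with BTC-AM dye. Read-out: post-addition slope, 15–24 s, of baseline-normalized fluorescence. Benchmarks: carbachol and DMSO controls.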

[8] = inhibitors of larval lipid processing in zebrafish, primary screen, whole organism, PED6 fluorescence, gall bladder and intestine (AID 686;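 active = a full or partial loss of lipid-probe fluorescence in the fish gall bladder, intestine or both, judged by eye; inactive = no fluorescence loss, or compound toxic to the fish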;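 also: larvae 5 to 7 days old with five fish per well; signal comes from phospholipase A2 cleavage of quenched PED6 carried via bile; overnight exposure to compound and PED6 before scoring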); settings: Zebrafish larvae PED6 lipid processing, fluorescence scoring; screened at 20 µM (by protocol)
Summary of the method: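 System: live zebrafish larvae aged 5-7 days, whole organism; measure: graded gall bladder and intestinal fluorescence inhibition per well; incubation: overnight exposure; reagent: ingested quenched lipid PED6 at 100 nM; signal: By-eye fluorescence microscopy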

[9] = loss of swimming-algae plug formation – whole organism, Chlamydomonas reinhardtii, WT vs cilia-less mutant, absorbance, 96-well, primary screen (AID 463189;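 active = inhibition at or above 50% relative to wild type and mutant plate controls; inactive = inhibition below 50%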;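 also: 0% = wild type cc124 cells in DMSO and 100% = ciliumless bld1 mutant cells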); settings: Chlamydomonas reinhardtii gravitaxis, OD600 absorbance, 2 days; at 10 µM; stronger effect = higher value
[10] = measured here: cell density z-score
[11] = measured here: nuclear c-Myc green intensity z-score
[12] = measured here: nuclear pErk red intensity z-score, stronger effect = higher value

| SMILES | cell count [1] | inhibition [1] | inhibition [2] | nuclei count [2] [%] | z-score [3, 10] | z-score [3, 11] | z-score [3, 12] | inhibition [4] | fluorescence slope [5] | NADPH fluorescence slope [6] | fluorescence slope [7] | outcome [8] | inhibition [9] |
| --- | --- | --- | --- | --- | --- | --- | --- | --- | --- | --- | --- | --- | --- |
| O=C(O)c1cc2sccc2s1 | 643 | 0% (inactive) | 23.1% (inactive) | 160 | 0.481 | -0.0742 | -0.912 | -6.48% (inactive) | -0.465 (inactive) | -2.7e-05 (inactive) | 0.005 (inactive) | inactive | -3.38% (inactive) |
| O=c1[nH]c2sc3c(c2c(=O)n1Cc1ccccc1)CCC3 | 602 | -2.5% (inactive) | -99.8% (inactive) | 146 | 0.896 | 0.335 | -0.051 | 9.07% (inactive) | -0.453 (inactive) | -0.000103 (inactive) | 0.00552 (inactive) | inactive | -9.09% (inactive) |
| CCCCC(CCC(=O)Nc1ccc(C(=O)OC)cc1)C(=O)O (stereo unspecified) | 405 | -4.7% (inactive) | -189% (inactive) | 152 | 0.378 | -1.21 | -0.623 | 14% (inactive) | -0.439 (inactive) | -0.000105 (inactive) | 0.00484 (inactive) | inactive | 25.1% (inactive) |
| Nc1nc2n(n1)C(c1cccs1)CC(c1ccc(Br)cc1)N2 (stereo unspecified) | 409 | -1% (inactive) | -13.7% (inactive) | 149 | -0.806 | 0.38 | 0.438 | 5.65% (inactive) | -0.443 (inactive) | -9.3e-05 (inactive) | 0.0057 (inactive) | inactive | 21.9% (inactive) |
| CCOC(=O)/C=c1\s/c(=C(\C#N)C(=O)OCC)n(-c2ccccc2)c1=O | 653 | -4.6% (inactive) | -12% (inactive) | 151 | -0.465 | -0.678 | -0.157 | 1.42% (inactive) | -0.359 (inactive) | -6.6e-07 (inactive) | 0.00573 (inactive) | inactive | -7.74% (inactive) |
| Cn1ccnc1C(O)c1ccc(OCc2ccccc2)cc1 (stereo unspecified) | 473 | -1.1% (inactive) | -18.4% (inactive) | 113 | -3.29 | 1.73 | -0.207 | 7.42% (inactive) | -0.487 (inactive) | -0.000123 (inactive) | 0.00541 (inactive) | inactive | -11.2% (inactive) |
| CCOc1ccc(-c2nc(C#N)c(NCC(C)C)o2)cc1 | 402 | -4% (inactive) | -45.5% (inactive) | 159 | -1.19 | -0.813 | 2.25 | -2.69% (inactive) | -0.474 (inactive) | -8e-05 (inactive) | 0.00573 (inactive) | inactive | -4.03% (inactive) |
| COc1ccc2c(c1OC)C(=O)N1c3ccccc3C(=O)N(c3ccccc3F)C21 (stereo unspecified) | 708 | -7.9% (inactive) | -37.7% (inactive) | 134 | 0.797 | -1.74 | -0.312 | 5.35% (inactive) | -0.444 (inactive) | -5.7e-05 (inactive) | 0.00636 (inactive) | inactive | 3.94% (inactive) |
| O=C1NCC(COCC2CC=CCC2)O1 (stereo unspecified) | 574 | -4% (inactive) | 50.9% (inactive) | 136 | 0.151 | -0.463 | -0.815 | 19.4% (inactive) | -0.408 (inactive) | -2.8e-05 (inactive) | 0.0053 (inactive) | inactive | 41.8% (inactive) |
| Nc1ccc2oc(-c3ccccc3Cl)nc2c1 | 644 | -0.2% (inactive) | 7.8% (inactive) | 145 | 0.0664 | -0.553 | -0.135 | -7.67% (inactive) | -0.136 (inactive) | -5.7e-05 (inactive) | 0.00466 (inactive) | inactive | 26.6% (inactive) |
| CN(CCCCCC(=O)/C=N/O)Cc1ccccc1 | 673 | -7.2% (inactive) | -29.9% (inactive) | 182 | -0.259 | -0.553 | -0.0581 | -9.53% (inactive) | -0.493 (inactive) | -9.8e-05 (inactive) | 0.00525 (inactive) | inactive | 23.8% (inactive) |
| CCC(=O)Nc1c(C#N)c2nc3ccccc3nc2n1C1CCCCC1 | 563 | -4.1% (inactive) | 6.8% (inactive) | 99.6 | 0.5 | -1.07 | -5.03 | -2.09% (inactive) | -0.342 (inactive) | 4.3e-06 (inactive) | 0.00526 (inactive) | inactive | 18.8% (inactive) |
| COc1ccc(-c2nc3c(Br)c(N)c(Br)cc3o2)cc1 | 497 | -7.6% (inactive) | -77.2% (inactive) | 140 | 0.844 | -1.44 | 0.173 | -1.98% (inactive) | -0.404 (inactive) | -2.1e-05 (inactive) | 0.0064 (inactive) | inactive | 14.6% (inactive) |
| COc1cccc(C(=O)Nc2ccc(-c3nnc(-c4ccco4)o3)cc2)c1 | 684 | 6.3% (inactive) | 25.7% (inactive) | 158 | -0.186 | 0.958 | -0.649 | 1.63% (inactive) | -0.476 (inactive) | -4.6e-05 (inactive) | 0.00624 (inactive) | inactive | -6.98% (inactive) |
| COC(=O)c1ccc(CSc2nc(N3CCOCC3)c3c(c2C#N)CC(C)(C)OC3)o1 | 563 | -4.2% (inactive) | -97.4% (inactive) | 151 | 0.813 | -0.6 | 1.8 | 1.63% (inactive) | -0.461 (inactive) | -0.000112 (inactive) | 0.00467 (inactive) | inactive | 6.95% (inactive) |
| O=C(NCCCNCc1ccccc1)/C(=N\O)c1ccccc1 | 518 | -4.7% (inactive) | -1% (inactive) | 164 | -0.176 | 1.16 | 0.402 | 15.9% (inactive) | -0.401 (inactive) | -5.4e-05 (inactive) | 0.00368 (inactive) | inactive | 7.18% (inactive) |
| Cc1c(C)c2cc(Cl)c(O)c(CN3CCCC(C)C3)c2oc1=O (stereo unspecified) | 540 | -4.7% (inactive) | 45.7% (inactive) | 94.2 | 0.999 | 0.842 | -1.58 | 9.37% (inactive) | -0.0221 (inactive) | -5.4e-06 (inactive) | 0.00608 (inactive) | inactive | -7.68% (inactive) |
| C=C(C)CN(CC)CCC(=O)Nc1ccc(OC)cc1OC | 486 | -7.5% (inactive) | -273% (inactive) | 172 | -0.562 | 0.149 | 0.762 | -7.28% (inactive) | -0.424 (inactive) | -3.9e-05 (inactive) | 0.0048 (inactive) | inactive | 11.3% (inactive) |
| Oc1ccc2ccccc2c1C=NC12CN3CCN(CN(C3)C1)C2 | 349 | -5.7% (inactive) | -45.1% (inactive) | 163 | -0.271 | 0.531 | 0.781 | -2.59% (inactive) | -0.436 (inactive) | -0.000124 (inactive) | 0.00489 (inactive) | inactive | 1.64% (inactive) |
| CCn1nc(NC(=O)c2ccco2)c2cc3ccccc3nc21 | 700 | -11.3% (inactive) | -20.2% (inactive) | 168 | -0.0808 | 0.362 | -0.0698 | -6.48% (inactive) | -0.404 (inactive) | -4.1e-05 (inactive) | 0.0055 (inactive) | inactive | -8.58% (inactive) |
| C=CCOn1c(=O)c(-c2ccc(OC)cc2)[n+]([O-])c2ccccc21 | 586 | -10.1% (inactive) | -77.9% (inactive) | 148 | 0.271 | 0.00215 | -0.813 | 13.9% (inactive) | -0.416 (inactive) | -5.2e-05 (inactive) | 0.00502 (inactive) | inactive | 19.7% (inactive) |
| CCN(CC)Cc1c(O)ccc2c(C)c(CC(=O)OC)c(=O)oc12 | 660 | -1.4% (inactive) | 1.9% (inactive) | 145 | 0.613 | -0.319 | -0.573 | 2.71% (inactive) | -0.0165 (inactive) | -6.9e-06 (inactive) | 0.00599 (inactive) | inactive | 5.82% (inactive) |
| CC(=O)Nc1ccc(NCC(O)COc2ccccc2)cc1 (stereo unspecified) | 374 | 6.4% (inactive) | 6.8% (inactive) | 81.4 | -1.13 | -0.751 | 0.509 | -2.59% (inactive) | -0.495 (inactive) | -6.3e-05 (inactive) | 0.00402 (inactive) | inactive | 22.2% (inactive) |
| Cc1ccc(N2C(=O)CC3(CC4C=CC3C4)C2=O)cc1 (stereo unspecified) | 637 | 6.2% (inactive) | -47.9% (inactive) | 115 | 1.62 | -0.359 | -0.765 | -2.09% (inactive) | -0.414 (inactive) | -3.6e-05 (inactive) | 0.00482 (inactive) | inactive | -4.98% (inactive) |
| CCCCCOC(=O)C(C)c1c(C)[nH]c(=S)[nH]c1=O (stereo unspecified) | 628 | -1.4% (inactive) | -25.9% (inactive) | 158 | -0.614 | -0.028 | 2.51 | 1.04% (inactive) | -0.47 (inactive) | -8.1e-05 (inactive) | 0.00582 (inactive) | inactive | -3.91% (inactive) |
| Cc1nc(NCCCO)c(C#N)c2c1COC(C)(C)C2 | 588 | -3.1% (inactive) | -70% (inactive) | 142 | -0.306 | -0.435 | -0.462 | 12.8% (inactive) | -0.432 (inactive) | -9.1e-05 (inactive) | 0.00443 (inactive) | inactive | 24% (inactive) |
| Cc1ccc(N2CC(C(=O)Nc3ccc(N(C)C)cc3)CC2=O)cc1C (stereo unspecified) | 477 | -7.1% (inactive) | -76.8% (inactive) | 107 | -1.37 | 0.307 | 1.15 | -1.98% (inactive) | -0.411 (inactive) | -9.5e-07 (inactive) | 0.00461 (inactive) | inactive | -1.65% (inactive) |
